Experimental data pooled from the literature.
MTOR: Serine/threonine-protein kinase mTOR (MTOR, Homo sapiens, UniProt P42345)
MCU: Calcium uniporter protein, mitochondrial (MCU, Homo sapiens, UniProt Q8NE86)

| SMILES | target | assay | conditions | IC50 [nM] |
| --- | --- | --- | --- | --- |
| CC(=O)Oc1ccc(-c2coc3c4c(c(CC=C(C)C)c(OC(C)=O)c3c2=O)OC(C)(C)C=C4)cc1OC(C)=O | MTOR | enzyme activity, inhibitor, ELISA | – | 6200 |
| CC(C)C[C@H](NC(=O)[C@H](Cc1ccccc1)NC(=O)[C@H](Cc1ccc(O)cc1)NC(=O)CNC(=O)[C@H](CCCCN)NC(=O)[C@H](CO)NC(=O)[C@H](CCC(N)=O)NC(=O)CNC(=O)[C@@H](NC(=O)[C@H](CO)NC(=O)[C@@H]1CCCN1C(=O)[C@H](CO)NC(=O)[C@H](CCC(N)=O)NC(=O)[C@H](Cc1ccc(O)cc1)NC(=O)[C@H](CCC(=O)O)NC(=O)[C@H](C)NC(=O)[C@H](CCCCN)NC(=O)[C@@H](N)Cc1ccccc1)C(C)C)C(=O)N[C@@H](Cc1ccccc1)C(=O)N[C@@H](CCCNC(=N)N)C(=O)N1CCC[C@H]1C(=O)N[C@@H](CCCNC(=N)N)C(=O)N[C@@H](CC(N)=O)C(N)=O | Neuromedin-U receptor 2 (Mus musculus, UniProt Q8BZ39) | ligand displacement, radioligand | – | 0.0302 |
| COc1cc(OC)c2c(O)c3c(=O)cc(C)oc3cc2c1 | Beta-secretase 1 (BACE1, Homo sapiens, UniProt P56817) | enzyme activity, inhibitor, FRET | – | > 100000 |
| Nc1ncc(-c2nc(N3CCOCC3)nc(N3CCOCC3)n2)c(C(F)F)n1 | MTOR | ligand displacement, TR-FRET | – | 49.9 |
| COc1ccc(C(=O)O)cc1S(=O)(=O)Nc1ccc(C(F)(F)F)cc1N1CCCCC1 | Endoplasmic reticulum aminopeptidase 2 (ERAP2, Homo sapiens, UniProt Q6P179, K392N) | enzyme activity, inhibitor | – | 44000 |
| CC(C)C[C@H](NC(=O)[C@H](Cc1ccccc1)NC(=O)c1cnccn1)B(O)O | Neutrophil elastase (ELANE, Homo sapiens, UniProt P08246) | enzyme activity, inhibitor | – | > 33000 |
| COc1ccc2[nH]cc(CN3CCC(O)(c4ccc(SC)cc4)CC3)c2c1 | D(2) dopamine receptor (DRD2, Homo sapiens, UniProt P14416) | ion current | – | 250 |
| NCCN.NCCN.NCCN.[Co+3] | MCU | transporter uptake, inhibitor | – | 76 |
| Cl.Cl.N.N.N.N.N.N.N.N.[N-3].[Ru+4].[Ru+4] | MCU | transporter uptake, inhibitor | – | 2.2 |
| COc1cc(Nc2ncc(F)c(Nc3ccc4c(n3)NC(=O)C(C)(C)O4)n2)cc(OC)c1OC | Adenosine receptor A3 (ADORA3, Homo sapiens, UniProt P0DMS8) | cell-free assay, inhibitor | – | 20 |
| O=C(O)c1c(Cl)c(Cl)c(Cl)c(Cl)c1-c1c2cc(I)c(=O)c(I)c-2oc2c(I)c(O)c(I)cc12 | Delta-aminolevulinic acid dehydratase (Homo sapiens, UniProt P13716, C162A/K59N) | enzyme activity, inhibitor, absorbance | pH 8 | 6900 |
